Assay [1] has as its target T1, LdisPBP1 (Lymantria dispar, UniProt O16105).
T1 sequence (O16105 20-162): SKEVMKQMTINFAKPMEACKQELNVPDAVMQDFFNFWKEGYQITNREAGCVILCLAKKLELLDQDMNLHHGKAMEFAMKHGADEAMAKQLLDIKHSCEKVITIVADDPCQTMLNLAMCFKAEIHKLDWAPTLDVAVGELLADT
Nature of the assay: fluorescence titration of 1-NPN with LdisPBP1. The conditions noted are these: dissociation constant of the LdisPBP1/1-NPN complex. In kind it is binding. An outline of the steps:
(§1)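 Recombinant His-tagged PBP from E. coli, Ni-resin and gel-filtration purified. A 2 μM protein solution in 50 mM Tris-HCl pH 7.3 or 50 mM Na2HPO4-citric acid pH 5.5 was titrated with 1-NPN (1 mM methanol stock) to 1–20 μM final. 25°C; excitation 337 nm, emission 370–470 nm, 10 nm slits. Kd calculated from the binding curve; three independent measurements.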

The target of assay [2] is T2, LdisPBP2 (Lymantria dispar, UniProt O16106).
T2 sequence (O16106 21-165): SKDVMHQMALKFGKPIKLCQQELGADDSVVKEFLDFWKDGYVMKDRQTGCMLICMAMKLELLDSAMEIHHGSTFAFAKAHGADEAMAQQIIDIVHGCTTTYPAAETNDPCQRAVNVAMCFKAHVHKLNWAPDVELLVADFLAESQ
Put plainly: fluorescence titration of 1-NPN with LdisPBP2. In kind it is binding. To be noted: dissociation constant of the LdisPBP2/1-NPN complex. A digest of the protocol:
as §1

In assay [3] the target is T1, LdisPBP1. Nature of the assay: competitive fluorescence binding assay with 1-NPN as probe, LdisPBP1. A digest of the protocol:
(§2)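 N-terminally His-tagged recombinant PBP was expressed in E. coli BL21(DE3) (0.25 mM IPTG, 18°C overnight), then purified by Ni-resin and gel filtration. 2 μM protein plus 2 μM 1-NPN in 50 mM Tris-HCl pH 7.3 or 50 mM Na2HPO4-citric acid pH 5.5, at 25°C; ex 337 nm, em 370–470 nm. Competitors (1 mM methanol stock) at 2–20 μM. IC50 = half-maximal fluorescence reduction; Ki = IC50/(1+[1-NPN]/K1-NPN). Triplicates.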

In assay [4] the target is T2, LdisPBP2. Nature of the assay: competitive fluorescence binding assay with 1-NPN as probe, LdisPBP2. A digest of the protocol: as §2
Assay [5] has as its system male L.dispar. Put plainly: initial field experiment, attraction of male moths. In kind it is in vivo, Lymantria dispar. The conditions noted are these: initial field experiment (data not shown).
For assay [6], the system named is gypsy moth. To be noted: cited from earlier work.
The subject of assay [7] is PBP1. The conditions noted are these: cited from earlier work.
[8] abbreviates: PBP1[Ki(μM)] pH5.5, pH 5.5, n=3, 2 μM protein and 1-NPN.
Setting [9] is: PBP1[Ki(μM)] pH7.3, pH 7.3, n=3, 2 μM protein and 1-NPN.
[10] abbreviates: PBP2[Ki(μM)] pH5.5, pH 5.5, n=3, 2 μM protein and 1-NPN.
[11] abbreviates: PBP2[Ki(μM)] pH7.3, pH 7.3, n=3, 2 μM protein and 1-NPN.

A word on the Kd: it is a measure of binding affinity in units of concentration. High values mean a looser complex, low ones a tighter complex. `c1ccc(Nc2cccc3ccccc23)cc1` [1-NPN, N-phenyl-1-naphthylamine]: the equilibrium dissociation constant (Kd) in assay [1] (pH 5.5) worked out at 1710 ± 200 nM; in assay [1] (pH 7.3) it was 1770 ± 310 nM; in assay [2] (pH 5.5), 8740 ± 2050 nM; in assay [2] (pH 7.3), 2030 ± 420 nM.

A word on the Ki: it is a dissociation constant, usually derived from enzyme kinetics or from competition with a known ligand. Higher therefore signals weaker binding. Consider `O=C(CCCCC(=O)OCC1CCC2OC2C1)OCC1CCC2OC2C1` (stereo not shown) [Bis, Bis(3,4-epoxycyclohexylmethyl) adipate], for which the Ki in assay [3] (setting [8]) was found to be 2.2 ± 0.01 µM; in assay [3] (setting [9]), 3.25 ± 0.02 µM; in assay [4] (setting [10]), 3.54 ± 0.01 µM; in assay [4] (setting [11]) it was 1.97 ± 0.01 µM. In assay [5], the “attraction of male L.dispar compared with (+)-D alone” value is “reverse”.

For `CCCCCCCCCCC1OC12CC2` (stereo not shown) [OXP1, 2-decyl-1-oxaspiro[2.2]pentane], the inhibition constant (Ki) amounted to 0.68 ± 0.01 µM in assay [3] (setting [8]), 1.87 ± 0.01 µM in assay [3] (setting [9]), 1.88 ± 0.02 µM in assay [4] (setting [10]) and 1.85 ± 0.02 µM in assay [4] (setting [11]). Further, in assay [6], the “effect on the pheromone” value is on record as “inhibited the effect of the pheromone”.

With `CCCCCCCCCC[C@H]1O[C@H]1CCCCC(C)C` [(-)-disparlure], in assay [7], the “binding preference of PBP1 for pheromone enantiomers” value was “preferentially bound”.

In the case of `O=Cc1ccccc1O` [Sal, Salicylaldehyde], the inhibitory constant (Ki) in assay [3] (setting [8]) was 3.05 ± 0.01 µM; in assay [3] (setting [9]) it was 2.93 ± 0.02 µM; in assay [4] (setting [10]), 6.06 ± 0.06 µM; in assay [4] (setting [11]) it was 5.32 ± 0.07 µM. The “attraction of male L.dispar compared with (+)-D alone” value in assay [5] was “reverse”.

`OCCCCC1OC12CC2` (stereo not shown) [OXP2, 4-(1-oxaspiro[2.2]pent-2-yl)butan-1-ol]: the inhibition constant (Ki) in assay [3] (setting [8]) was 6.33 ± 0.18 µM; in assay [3] (setting [9]) it was 2.99 ± 0.08 µM; in assay [4] (setting [10]), 5.14 ± 0.06 µM; in assay [4] (setting [11]), 2.46 ± 0.02 µM. Moreover, in assay [6], the “effect on the pheromone” value is “enhanced that of pheromone”.
